Data reported in ChEMBL document CHEMBL1151950, “Antioxidant phenylethanoid glycosides and a neolignan from Jacaranda caucana” (J Nat Prod, 2009).

How the values were obtained:
[1] = Antioxidant activity assessed as protection against peroxyl radical-induced alkaline phosphatase activity loss by microplate assay; assay type: functional
Summary of the method: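 Pure compounds were tested in the microplate alkaline phosphatase (ALP) oxidation-protection assay. The reported value is EC50, the antioxidant concentration that protects ALP by 50% from peroxyl radical-induced loss of activity.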

[2] = DPPH radical scavenging activity assessed as ratio of antioxidant concentration to drug level causing 50% decrease in DPPH level at steady state by microplate assay

Compound | EC50 [1] | Ratio [2]
C[C@@H]1O[C@@H](O[C@@H]2[C@@H](O)[C@H](OCCc3ccc(O)c(O)c3)O[C@H](COC(=O)C[C@]3(O)CC[C@@H](O)CC3)[C@H]2OC(=O)/C=C/c2ccc(O)c(O)c2)[C@H](O)[C@H](O)[C@H]1O | 1270 nM | 0.098
C[C@@H]1O[C@@H](O[C@@H]2[C@@H](O)[C@H](OCCc3ccc(O)c(O)c3)O[C@H](COC(=O)CC3(O)CCC(=O)CC3)[C@H]2OC(=O)/C=C/c2ccc(O)c(O)c2)[C@H](O)[C@H](O)[C@H]1O | 1270 nM | 0.079
COc1cc([C@H]2Oc3c(OC)cc([C@@H](O)[C@@H](O)CO)cc3[C@@H]2CO)ccc1O[C@@H]1O[C@@H](C)[C@H](O)[C@@H](O)[C@H]1O | 9070 nM | 1.84
C[C@@H]1O[C@@H](O[C@@H]2[C@@H](O)[C@H](OCCc3ccc(O)c(O)c3)O[C@H](CO)[C@H]2OC(=O)/C=C/c2ccc(O)c(O)c2)[C@H](O)[C@H](O)[C@H]1O [ACETOSIDE] | 1040 nM | 0.078
C[C@@H]1O[C@@H](O[C@@H]2[C@@H](O)[C@H](OCCc3ccc(O)c(O)c3)O[C@H](COC(=O)/C=C/c3ccc(O)c(O)c3)[C@H]2O)[C@H](O)[C@H](O)[C@H]1O [ISOACTEOSIDE] | 1200 nM | 0.07
COc1ccc(CCO[C@@H]2O[C@H](CO)[C@@H](OC(=O)/C=C/c3ccc(O)c(O)c3)[C@H](O[C@@H]3O[C@@H](C)[C@H](O)[C@@H](O)[C@H]3O)[C@H]2O)cc1O [JIONOSIDE D] | 1100 nM | 0.17
COc1ccc(CCO[C@@H]2O[C@H](CO)[C@@H](OC(=O)/C=C/c3ccc(O)c(OC)c3)[C@H](O[C@@H]3O[C@@H](C)[C@H](O)[C@@H](O)[C@H]3O)[C@H]2O)cc1O [MARTYNOSIDE A] | 2420 nM | 0.38
O=C(O)c1ccc(O)c(O)c1 [PROTOCATECHUIC ACID] | 2560 nM | 0.23
O=c1c(O)c(-c2ccc(O)c(O)c2)oc2cc(O)cc(O)c12 [QUERCETIN] | 1000 nM | 0.09
